According to PMC11298890 (iScience, 2024):
Like-named read-outs stand apart in the source and are kept apart here.

Tests used:
PfPRS [1] = target: T1, PfPRS (Plasmodium falciparum, UniProt Q8I5R7); assay type: binding; conditions: Enzyme:Compound 1:50
T1 sequence (Q8I5R7 250-746 limits assumed): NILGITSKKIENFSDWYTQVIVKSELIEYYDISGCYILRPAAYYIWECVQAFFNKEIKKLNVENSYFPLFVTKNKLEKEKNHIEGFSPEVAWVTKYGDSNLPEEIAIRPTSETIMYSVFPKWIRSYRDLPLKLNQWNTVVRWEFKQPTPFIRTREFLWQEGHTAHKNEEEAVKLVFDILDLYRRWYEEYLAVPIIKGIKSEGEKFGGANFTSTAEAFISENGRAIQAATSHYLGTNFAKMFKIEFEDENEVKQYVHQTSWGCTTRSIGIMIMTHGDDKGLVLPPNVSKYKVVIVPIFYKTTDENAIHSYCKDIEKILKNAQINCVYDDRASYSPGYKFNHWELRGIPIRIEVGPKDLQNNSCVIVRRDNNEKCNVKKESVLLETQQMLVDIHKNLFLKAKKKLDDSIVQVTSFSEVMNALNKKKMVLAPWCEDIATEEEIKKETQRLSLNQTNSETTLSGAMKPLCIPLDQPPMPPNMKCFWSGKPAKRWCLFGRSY

HsPRS [2] = target: T2, HsPRS (Homo sapiens, UniProt P07814); assay type: binding
T2 sequence (P07814 1007-1512 limits assumed): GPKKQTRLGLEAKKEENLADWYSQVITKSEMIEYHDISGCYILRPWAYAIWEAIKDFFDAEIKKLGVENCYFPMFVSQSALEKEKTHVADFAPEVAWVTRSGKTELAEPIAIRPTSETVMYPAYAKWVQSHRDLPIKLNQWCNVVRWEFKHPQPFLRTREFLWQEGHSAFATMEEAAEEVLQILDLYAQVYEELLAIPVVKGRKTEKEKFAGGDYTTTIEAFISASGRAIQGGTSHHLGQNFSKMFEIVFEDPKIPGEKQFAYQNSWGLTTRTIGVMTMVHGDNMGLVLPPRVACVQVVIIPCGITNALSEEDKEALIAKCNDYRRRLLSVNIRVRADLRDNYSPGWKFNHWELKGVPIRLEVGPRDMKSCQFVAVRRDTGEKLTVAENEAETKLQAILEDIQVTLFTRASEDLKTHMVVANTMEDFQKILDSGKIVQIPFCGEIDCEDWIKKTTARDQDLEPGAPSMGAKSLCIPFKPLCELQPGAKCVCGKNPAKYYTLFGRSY

PfPRS [3] = target: T1, PfPRS; experiment: Aminoacylation activity inhibition assay; assay type: biochemical
HsPRS [4] = target: T2, HsPRS; experiment: Aminoacylation activity inhibition assay; assay type: biochemical
[5] = system: Plasmodium falciparum 3D7; experiment: Asexual blood stage parasite growth inhibition; assay type: cell-based; conditions: 3D7, 48 h, read-out: Pf-EC50 (ABS), Pf 3D7, 48 h
PfPRS [6] = target: T1, PfPRS; experiment: Microscale thermophoresis; assay type: binding; conditions: for Kd: Kd-Pf
In short: (§1)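 Recombinant tag-cleaved PRS (affinity, heparin and gel-filtration purified) labelled on lysines with Red-NHS 2nd-generation dye and held at 100 nM. Kd from MST; two independent replicates.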

HsPRS [7] = target: T2, HsPRS; experiment: Microscale thermophoresis; assay type: binding; conditions: Kd-Hs
In short: as §1

[8] = replicate n = 1, MST, individual replicate 1
[9] = replicate n = 2, MST, individual replicate 2

## O=C(CC1NCCCC1O)Cn1cnc2cc(Br)c(Cl)cc2c1=O (centres unmarked) [HFG, Halofuginone]
PfPRS [1]; in presence of ATP (2 mM)
  PfPRS melting temperature (Tm): 87.7 °C
PfPRS [1]; in presence of L-pro (2 mM)
  PfPRS melting temperature (Tm): 54.7 °C
PfPRS [1]; in presence of L-pro + ATP (2 mM)
  PfPRS melting temperature (Tm): 86.6 °C
HsPRS [2]
  HsPRS ΔTm from Apo Tm: 61.4 (11.6) °C
HsPRS [2]; enzyme + inhibitor only, no substrate, Enzyme:Compound 1:100
  HsPRS melting temperature (Tm): 61.4 (11.6) °C
PfPRS [3]
  IC50: 0.0028 µM
PfPRS [3]; IC50 of the human enzyme divided by that of the plasmodium enzyme
  SI-IC50 (Hs/Pf): 3.9
HsPRS [4]
  IC50: 0.0109 µM
[5]
  EC50: 0.0002 µM
PfPRS [6]; Kd-Hs / Kd-Pf
  SI-Kd (Hs/Pf): 0.7
PfPRS [6]; [8]
  Kd: 0.0748 µM
PfPRS [6]; [9]
  Kd: 0.0729 µM
HsPRS [7]; [8]
  Kd: 0.0424 µM
HsPRS [7]; [9]
  Kd: 0.0619 µM
